An excerpt weighted towards active compounds, which were near 0.74% of everything screened.
RGS8-Gao reg: regulators of human RGS8-Galphao interaction; P09471; multiplexed bead flow cytometry, RGS8-Galphao binding; actives lie on both sides; response (percent of control binding), % at 10 µM; hit rate 0.34% among 220,000; AID 1423; in the data active = response below about 60% or above about 140%; inactive = in between;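 also: Galphao activated as the GDP aluminium fluoride complex binding bead-coupled RGS8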
Target sequence (P09471 whole entry, looked up): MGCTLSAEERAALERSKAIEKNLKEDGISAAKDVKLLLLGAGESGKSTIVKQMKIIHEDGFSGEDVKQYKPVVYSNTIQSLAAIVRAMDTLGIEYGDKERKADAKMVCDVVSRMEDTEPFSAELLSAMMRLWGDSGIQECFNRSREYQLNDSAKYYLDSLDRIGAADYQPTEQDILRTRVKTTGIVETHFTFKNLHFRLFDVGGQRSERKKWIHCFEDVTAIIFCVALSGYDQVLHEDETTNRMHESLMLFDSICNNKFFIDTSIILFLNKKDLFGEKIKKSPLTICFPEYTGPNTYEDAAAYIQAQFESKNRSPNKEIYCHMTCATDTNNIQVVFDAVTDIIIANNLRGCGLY
RGS4-Gao reg: modulates binding of RGS4 to human Galphao | binding response (% of control), % at 10 µM | hit rate 0.33% among 220,000 | Multiplexed bead flow cytometry; actives lie on both sides | P09471; in the data active = binding response below about 49% or above about 150%; inactive = in between;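 also: fluorescent Galphao activated with aluminum fluoride binding bead-coupled RGS4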
RGS16-Gao HTS: modulates binding between human RGS16 and Galphao. O15492+P09471. bead-based flow cytometry RGS16-Galphao binding, fluorescence; actives lie on both sides. binding response (% of control), % at 10 µM. hit rate 0.38% among 220,000; call rule not given here;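 also: Galphao activated by GDP with aluminum fluoride before binding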
Target sequence (O15492 whole entry, looked up): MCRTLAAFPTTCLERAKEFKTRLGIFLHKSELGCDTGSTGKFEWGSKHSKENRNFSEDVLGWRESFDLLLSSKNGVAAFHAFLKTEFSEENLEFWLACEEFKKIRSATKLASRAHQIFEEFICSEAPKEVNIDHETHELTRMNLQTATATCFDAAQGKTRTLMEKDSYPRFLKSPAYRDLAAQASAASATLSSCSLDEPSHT
Target sequence (P09471 whole entry, looked up): as the sequence (P09471 whole entry, looked up) above
RGS7-Gao reg: modulates binding of RGS7 to human Galphao. Multiplexed bead flow cytometry; actives lie on both sides. hit rate 0.35% among 220,000. binding response (% of control), % at 10 µM. P09471; in the data active = binding response below about 49% or above about 150%; inconclusive = no clear call, values can overlap the other calls; inactive = in between;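 also: fluorescent Galphao held in activated GDP-AlF4 state binding bead-coupled RGS7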
Calb biofilm kill: mixture kills Candida albicans biofilm cells; hit rate 0.02% among 120,000; AID 1242; C. albicans biofilm persisters + clotrimazole, fluorescence viability; primary screen in compound mixtures of four per well; inhibition, % at 7.6 µM;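 active = inhibition above 30.3% in the primary screen of four-compound pools, then above 30% when the compound was retested; inconclusive = passed the primary limit but could not be retested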;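 also: compounds exposed to preformed 24 h biofilms for 48 h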
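Incubation: 24 h biofilm formation, then 48 h compound exposure, 37 °C | Material: C. albicans biofilms | Buffer or medium: RPMI/MOPS medium, pH 7.0 | Measured by: 2-h Alamar Blue fluorescence, 535/590 nm excitation/emission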
Of the large screens only hits and unclear results are named; the others gave an inactive call; ! = a repeat was not active; [ ] = remark or other dose.

Cc1c2cc(O)c(=O)cc-2oc2cc(O)c(O)cc12	RGS8-Gao reg 31.4!, RGS4-Gao reg 25.0!, RGS7-Gao reg -4.9!
OCCN(Cc1ccccc1)Cc1ccc(C(F)(F)F)cc1	none (no result: Calb biofilm kill)
CC(OC(=O)c1cc2sccc2n1C)C(=O)NCC1CCCO1 (stereo not drawn)	none (no result: Calb biofilm kill)
O=c1cc(-c2ccccc2Cl)oc2cc(O)cc(O)c12	none
Cc1ccc(S(=O)(=O)Nc2nonc2C)cc1	RGS8-Gao reg 34.3, RGS4-Gao reg 38.4, RGS7-Gao reg 31.3 (no result: Calb biofilm kill)
CCOC(=O)c1cccc2c1-c1ccccc1/C2=N/O	none (no result: Calb biofilm kill)
O=C(NC1CC1)C1CCN(C2CCN(C(=O)CC3=CCCCC3)CC2)CC1	none
Cc1c(NC(=O)CN2CCCC(C)C2)ccc2nsnc12 (stereo not drawn)	none
CC1=NN(c2ccc(N)cc2)C(=O)C1	RGS4-Gao reg 34.7, RGS7-Gao reg 12.4 (no result: Calb biofilm kill)
Cc1ccc(C(=O)COC(=O)c2ccc3c(c2)C(=O)N(c2cccc4ncccc24)C3=O)cc1	RGS4-Gao reg 161.8[activator]
O=C(CN1CCCC1)Nc1ccccc1Sc1ccc(Cl)cc1	none
COc1ccc(N(C)S(=O)(=O)c2cccc(C(=O)OCC(=O)Nc3sc4c(c3C#N)CCCCC4)c2)cc1	none
COc1ccc(OC)c(-n2nnnc2SCC(=O)Nc2ccccc2N2CCOCC2)c1	none
Cc1sc2cc3c(c(C(=O)c4ccccc4)[n+]2c1C)-c1cccc2cccc-3c12	none
CC(C)(C)C(=O)Nc1cc(S(=O)(=O)N2CCCCC2)ccc1N1CCCCC1	none
COc1ccc(NC(=O)COC(=O)[C@@H](NC(=O)c2c(F)cccc2F)C(C)C)cc1	RGS8-Gao reg 141.8[activator], RGS4-Gao reg 150.4[activator], RGS7-Gao reg 164.3[activator]
O=[N+]([O-])c1ccc(/C=C/C2=NN(c3ccccc3)C(c3ccco3)C2)cc1 (stereo not drawn)	RGS4-Gao reg 285.4[activator], RGS16-Gao HTS 222.8[activator], RGS7-Gao reg 246.4[activator]
COc1cc(OC)c(-c2c3cc(O)c(=O)cc-3oc3cc(O)c(O)cc23)cc1OC	RGS8-Gao reg 32.2, RGS4-Gao reg 36.8, RGS7-Gao reg -3.2
O=C(/C=C/c1ccco1)NCc1ccc(F)cc1	none
CC(C)(C)c1ccc(-c2cn(-c3ccc(Br)cc3)c3[n+]2CCCS3)cc1	Calb biofilm kill 31.4
O=C(NCC1OCCCN1S(=O)(=O)c1cc(F)ccc1F)C(=O)NC1CCCCC1 (stereo not drawn)	none
COc1ccccc1NC(=O)Cc1cccs1	none (no result: Calb biofilm kill)
CC(C(=O)Nc1ccc([N+](=O)[O-])cc1)N1CCN(C/C=C/c2ccccc2)CC1 (stereo not drawn)	none
O=S(=O)(NCC(Nc1ccc(Cl)cc1)c1ccccc1)c1ccccc1 (stereo not drawn)	none
Cc1cccc(C)c1NC(=O)CNC(=O)CCC(=O)c1cccs1	none
Cc1ccc(NC(CNS(=O)(=O)c2ccc(Cl)cc2)c2ccccc2)cc1 (stereo not drawn)	RGS4-Gao reg 215.3[activator], RGS7-Gao reg 254.6[activator] (no result: Calb biofilm kill)
COc1cc(OC)c(C(=O)NCCCn2ccnc2)cc1OC	none
CN(C)S(=O)(=O)c1cccc(C(=O)OCC(=O)Nc2sccc2C#N)c1	RGS8-Gao reg 21.0, RGS4-Gao reg -59.5, RGS16-Gao HTS -62.6, RGS7-Gao reg -17.0 (no result: Calb biofilm kill)
Cc1cc(NC(=O)CSc2nc3ccsc3c(=O)n2NC(=O)c2ccccc2)no1	RGS8-Gao reg 38.7, RGS4-Gao reg 19.3, RGS16-Gao HTS 23.2, RGS7-Gao reg 25.2
O=C(O)COc1c(F)c(F)c(C(F)(F)F)c(F)c1F	none (no result: Calb biofilm kill)
COC(=O)C(C(=O)Nc1ccccc1C)C1CCCCCC1 (stereo not drawn)	none
CC(c1ccccc1F)n1cc(C(=O)NCCCc2nc3ccccc3[nH]2)nn1 (stereo not drawn)	none
Cc1cc(C(=O)NNC(=O)NC(C)C)no1	RGS7-Gao reg inconclusive
O=C(Nc1ccc(F)cc1)OCCOc1ccc(Br)cc1	RGS7-Gao reg inconclusive
COC(OC)c1ccnc(-c2ccc(OC(=O)c3ccccc3)cc2)n1	RGS7-Gao reg inconclusive
CCN1/C(=C/c2ccc3cc(C)ccc3[n+]2CC)Sc2ccccc21	RGS4-Gao reg 168.7[activator], RGS7-Gao reg 225.3[activator]
CC(=O)N1CCN(c2c(F)c(F)c(C(F)(F)F)c(F)c2F)CC1	Calb biofilm kill 62.0
NNc1nc2ccc(Cl)cc2s1	none
CN(C)c1ccc(/C=C/c2ccc3ccccc3[n+]2C)cc1	Calb biofilm kill 34.5
CC(=O)C1=C(O)C(=O)N(Cc2cccnc2)C1c1ccc(Cl)cc1 (stereo not drawn)	none
COc1cc(OC)cc(C(=O)N[C@H](C(=O)OCC(=O)Nc2ccc(F)c(F)c2F)C(C)C)c1	RGS7-Gao reg inconclusive
O=C(COc1ccc(Cl)cc1Cl)N/N=C1\CCCc2ccccc21	RGS8-Gao reg 23.1, RGS4-Gao reg 33.9, RGS7-Gao reg 26.6 (no result: Calb biofilm kill)
Cc1ccc(C(O)(COC(=O)C(C)C)COC(=O)C(C)C)c(O)c1	none
CCN1/C(=C/c2ccc3cc(C)ccc3[n+]2CC)Sc2cc(C)c(C)cc21	Calb biofilm kill 32.3
CCN1/C(=C/C=C/c2oc3ccc(-c4ccccc4)cc3[n+]2CC)Oc2ccc(-c3ccccc3)cc21	RGS8-Gao reg 300.3[activator], RGS4-Gao reg active[activator], RGS16-Gao HTS active[activator], RGS7-Gao reg active[activator]
CCOC(=O)c1c(C)[nH]c(C(=O)COC(=O)/C=C/c2ccc(OCC#N)c(OC)c2)c1C	none
CN(C)CCCNC(=O)c1cc(S(=O)(=O)N2CCOCC2)ccc1F	RGS8-Gao reg 141.6[activator], RGS4-Gao reg 165.7[activator] (no result: Calb biofilm kill)
COc1ccc(-c2nn(-c3ccccc3)cc2/C=C/C(=O)N2CCOCC2)cc1OC	RGS7-Gao reg inconclusive
O=C(CSc1ccc(-c2ccncc2)nn1)N1CCN(c2ccccc2)CC1	none

Screens as filed in PubChem.
